The record followed here is PubChem BioAssay.

As a reminder, the viability is a read-out of living cells in per cent, often relative to untreated cells.

SMILES strings stand for the structures. Unmarked numbers belong to inactive results.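 Rule for the calls, unless noted: active = viability at or below 30% in both replicate assays; inconclusive = viability at or below 30% in just one of the two assays; inactive = the rest.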

One assay is described as follows: HUVEC growth inhibition – cell-based, human, primary screen (AID 575).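 Note: 100% = median of untreated cell wells with 0.1% DMSO on each plate.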 To be noted: HUVEC proliferation, CellTiter-Glo luminescence, 72 h; at 10 µM; stronger effect = lower value. Put shortly: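 Timing: 72 h treatment at 37 °C; material: HUVEC primary cells; technique: CellTiter-Glo luminescence measuring cellular ATP; controls: vehicle and MePR control wells; measure: percent of median DMSO-control luminescence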
Regarding `O=C(Cn1cc2c(n1)CCCCC2)N1CCc2ccccc21`, the viability was 67.6%.
Same read-out and setting: next, `CC(C)c1nccn1S(=O)(=O)c1cc(Cl)ccc1Cl`: 92.2%; `CC(=O)Nc1cccc(NC(=O)CSc2nn3c(=O)c(C)nnc3s2)c1`: 76.8%; `CCOc1ccc2nc(Nc3nc4c(c(=O)[nH]3)CCC4)nc(C)c2c1`: 98.4%.
On the same count and under the same terms, the result for `C(=N\c1c(-c2ccccc2)nc2n1CCS2)/c1ccccc1` reads 85.9%.
Still for that read-out and setting: next, `CCN(CC)S(=O)(=O)c1ccc2oc(C(=O)N3CCOCC3)c(C)c2c1`: 106%.
For `CCOC(=O)C1CCN(Cc2ccc(OC)c(C)c2OC)CC1`, the viability is 108%.
Regarding `Cc1cc(N)n2nc(-c3ccccc3)cc2n1`, the viability is 57.4%.
As for `Cc1nnc(SCC(=O)Nc2sc3c(c2C#N)CCCC3)[nH]c1=O`, the viability was 88.3%.
On to `Cc1cc(NC(=O)COc2cccc(C)c2C)no1`, for which the viability is 94.2%.
Turning to `Cc1cc(C)c(NC(=O)CSc2nc3c(c(=O)n2C)SC(C)C3)c(C)c1` (stereo not given), the viability was 96.7%.
In the case of `CC(=O)c1ccc(OCC(O)CN2CCN(CCO)CC2)cc1` (stereo not given), the viability is 99.2%.
As to `CCn1cc(C(=O)NCC2CCCO2)c(=O)c2cc(S(=O)(=O)N(C)C)ccc21` (stereo not given), the viability was 105%.
On the same count and under the same terms, the result for `C=CCSc1nc(N)c2c(C)c(C)sc2n1` reads 86.5%.
The same measure, in the same setting: the result for `CC1CCCN(C(=O)c2cc3c(-c4ccc(Cl)cc4)nn(C)c3s2)C1` (stereo not given) reads 77.4%; that for `COc1cccc2cc(C(=O)OC3CCN(C)CC3)c(=O)oc12`, 94.7%.
With `COC(=O)c1cn(C(=O)c2ccc(Br)o2)c2ccccc12`, the viability was 95.9%.
As for `COc1cc(NC(=O)C2C3C=CC(C3)C2C(=O)O)c(OC)cc1Cl` (stereo not given), the viability is 98.4%.
The same measure, in the same setting: next, `COc1ccc(C2CC(c3ccc(C)cc3)Nc3ncnn32)cc1` (stereo not given): 105%.
Take `CCc1ccc(C2CC(c3cccc(OC)c3)n3nc(N)nc3N2)cc1` (stereo not given): the viability was 113%.
For the compound `COc1ccc(NS(=O)(=O)c2coc(C(N)=O)c2)cc1Cl`, the viability is 119%.
As to `O=C1c2ccccc2S(=O)(=O)N1CC(O)Cn1c2ccccc2c2ccccc21` (stereo not given), the viability was 73.2%.
As for `O=C(Nc1nnc(-c2ccc(Cl)cc2)o1)C1CCCCC1`, the viability was 67%.
Same read-out and setting: next, `O=C1c2ccccc2C(Nc2ccc(F)cc2F)N1CCN1CCOCC1` (stereo not given): 87.8%.
Regarding `CCOc1ccc(N(CC(=O)NC2CCCCC2)S(=O)(=O)c2c(C)noc2C)cc1`, the viability was 87.3%.
Same read-out and setting: the result for `Cc1ccc2oc(=O)c3cnn(CC(=O)N4CCCc5ccccc54)c3c2c1` reads 89.8%.
For the compound `O=C(Nn1cnnc1)C1Cc2ccccc2CN1S(=O)(=O)c1ccc(F)cc1` (stereo not given), the viability is 90.4%.
For `Cc1cc(C)cc(N(CC(=O)NC2CCC(C)CC2)S(=O)(=O)c2c(C)noc2C)c1` (stereo not given), the viability is 94%.
Consider `Cc1nc2ccccn2c1/C(O)=C1\C(=O)C(=O)N(CCCN(C)C)C1c1ccc(F)cc1` (stereo not given), for which the viability is 94.4%.
The same measure, in the same setting: the result for `CC(=O)N(C(C)=O)c1ncc2c([nH]c3ccccc32)c1C#N` reads 53.4%; that for `CC(C)c1ccc(C(O)c2cnc(C(C)C)n2C)cc1` (stereo not given), 116%.
As for `COCCn1cc(C(=O)c2ccccc2OCC(=O)Nc2cc(C)on2)cc(C#N)c1=O`, the viability was 89%.
With `O=C(NC(=O)c1cccc(F)c1)OC[C@@H]1CCCN2CCCC[C@H]12`, the viability is 110%.
On the same count and under the same terms, next, `CCN1CCN(C(=O)Cn2ncc3ccsc3c2=O)CC1`: 89.8%.
For `CCCC(=O)Nc1cc(C)c2c(=O)oc3ccccc3c2n1`, the viability was 63.6%.
On the same count and under the same terms, next, `Cc1cc(C)c(C#N)c(SCC(=O)Nc2ccc(S(=O)(=O)Nc3onc(C)c3C)cc2)n1`: 82.4%; `CC1=C(C(N)=O)C(c2ccncc2)n2nc(-c3ccccc3Cl)nc2N1` (stereo not given): 90.1%; `O=C(C1CCCN1S(=O)(=O)c1cccc2cccnc12)N1CCn2c1nc1ccccc12` (stereo not given): 64.9%.
Same read-out and setting: next, `Cc1ccc(C(=O)CC2(O)C(=O)N(C)c3ccc(Br)cc32)c(C)c1` (stereo not given): 77.7%; `COc1ccc(OCCSc2nc3ccccc3n2CC(=O)O)cc1`: 85.4%.

A short description of another assay: growth inhibitors of H69AR lung tumor, primary screen, human, duplicate replicates (AID 580;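 active = viability at or under a set limit in both replicates, limit being median viability minus 3 SD, cut at about 48% in these data, passing the limit was not always enough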;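 note: 100% = mean luminescence of untreated wells and 0% = no signal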). To be noted: H69AR lung tumor cells viability, ATP luminescence, 72 h; at 10 µM; stronger effect = lower value.
Consider `O=C(Cn1cc2c(n1)CCCCC2)N1CCc2ccccc21`, for which the viability was 87.8%.
On the same count and under the same terms, the result for `CC(C)c1nccn1S(=O)(=O)c1cc(Cl)ccc1Cl` reads 90.3%; that for `CC(=O)Nc1cccc(NC(=O)CSc2nn3c(=O)c(C)nnc3s2)c1`, 90.8%.
Same read-out and setting: the result for `CCOc1ccc2nc(Nc3nc4c(c(=O)[nH]3)CCC4)nc(C)c2c1` reads 103%; that for `C(=N\c1c(-c2ccccc2)nc2n1CCS2)/c1ccccc1`, 100%; that for `CCN(CC)S(=O)(=O)c1ccc2oc(C(=O)N3CCOCC3)c(C)c2c1`, 96.5%.
On the same count and under the same terms, the result for `CCOC(=O)C1CCN(Cc2ccc(OC)c(C)c2OC)CC1` reads 86.9%; that for `Cc1cc(N)n2nc(-c3ccccc3)cc2n1`, 80.1%; that for `Cc1nnc(SCC(=O)Nc2sc3c(c2C#N)CCCC3)[nH]c1=O`, 102%.
Regarding `Cc1cc(NC(=O)COc2cccc(C)c2C)no1`, the viability was 108%.
On the same count and under the same terms, the result for `Cc1cc(C)c(NC(=O)CSc2nc3c(c(=O)n2C)SC(C)C3)c(C)c1` (stereo not given) reads 90%; that for `CC(=O)c1ccc(OCC(O)CN2CCN(CCO)CC2)cc1` (stereo not given), 96.3%; that for `CCn1cc(C(=O)NCC2CCCO2)c(=O)c2cc(S(=O)(=O)N(C)C)ccc21` (stereo not given), 88.6%.
Turning to `C=CCSc1nc(N)c2c(C)c(C)sc2n1`, the viability is 88%.
On the same count and under the same terms, the result for `CC1CCCN(C(=O)c2cc3c(-c4ccc(Cl)cc4)nn(C)c3s2)C1` (stereo not given) reads 92.5%; that for `COc1cccc2cc(C(=O)OC3CCN(C)CC3)c(=O)oc12`, 105%.
On the same count and under the same terms, the result for `COC(=O)c1cn(C(=O)c2ccc(Br)o2)c2ccccc12` reads 88.3%; that for `COc1cc(NC(=O)C2C3C=CC(C3)C2C(=O)O)c(OC)cc1Cl` (stereo not given), 98.3%; that for `COc1ccc(C2CC(c3ccc(C)cc3)Nc3ncnn32)cc1` (stereo not given), 101%.
For the compound `CCc1ccc(C2CC(c3cccc(OC)c3)n3nc(N)nc3N2)cc1` (stereo not given), the viability is 105%.
With `COc1ccc(NS(=O)(=O)c2coc(C(N)=O)c2)cc1Cl`, the viability was 99.1%.
Consider `O=C1c2ccccc2S(=O)(=O)N1CC(O)Cn1c2ccccc2c2ccccc21` (stereo not given), for which the viability is 85%.
As to `O=C(Nc1nnc(-c2ccc(Cl)cc2)o1)C1CCCCC1`, the viability is 69.2%.
On the same count and under the same terms, the result for `O=C1c2ccccc2C(Nc2ccc(F)cc2F)N1CCN1CCOCC1` (stereo not given) reads 78.2%.
The same measure, in the same setting: next, `CCOc1ccc(N(CC(=O)NC2CCCCC2)S(=O)(=O)c2c(C)noc2C)cc1`: 74.3%.
Still for that read-out and setting: next, `Cc1ccc2oc(=O)c3cnn(CC(=O)N4CCCc5ccccc54)c3c2c1`: 74.8%; `O=C(Nn1cnnc1)C1Cc2ccccc2CN1S(=O)(=O)c1ccc(F)cc1` (stereo not given): 97.2%.
For `Cc1cc(C)cc(N(CC(=O)NC2CCC(C)CC2)S(=O)(=O)c2c(C)noc2C)c1` (stereo not given), the viability is 88.1%.
The same measure, in the same setting: next, `Cc1nc2ccccn2c1/C(O)=C1\C(=O)C(=O)N(CCCN(C)C)C1c1ccc(F)cc1` (stereo not given): 90.8%.
Same read-out and setting: the result for `CC(=O)N(C(C)=O)c1ncc2c([nH]c3ccccc32)c1C#N` reads 61.4%; that for `CC(C)c1ccc(C(O)c2cnc(C(C)C)n2C)cc1` (stereo not given), 88.1%.
In the case of `COCCn1cc(C(=O)c2ccccc2OCC(=O)Nc2cc(C)on2)cc(C#N)c1=O`, the viability was 108%.
For `O=C(NC(=O)c1cccc(F)c1)OC[C@@H]1CCCN2CCCC[C@H]12`, the viability is 96.5%.
`CCN1CCN(C(=O)Cn2ncc3ccsc3c2=O)CC1`: the viability was 97%.
Still for that read-out and setting: the result for `CCCC(=O)Nc1cc(C)c2c(=O)oc3ccccc3c2n1` reads 77.6%; that for `Cc1cc(C)c(C#N)c(SCC(=O)Nc2ccc(S(=O)(=O)Nc3onc(C)c3C)cc2)n1`, 87.4%; that for `CC1=C(C(N)=O)C(c2ccncc2)n2nc(-c3ccccc3Cl)nc2N1` (stereo not given), 100%.
As for `O=C(C1CCCN1S(=O)(=O)c1cccc2cccnc12)N1CCn2c1nc1ccccc12` (stereo not given), the viability is 94.1%.
In the case of `Cc1ccc(C(=O)CC2(O)C(=O)N(C)c3ccc(Br)cc32)c(C)c1` (stereo not given), the viability is 75%.
Same read-out and setting: the result for `COc1ccc(OCCSc2nc3ccccc3n2CC(=O)O)cc1` reads 97.8%.
